Tests used:
[1] = system: SK-OV-3; assay: Cytotoxicity against human SKOV3 cells in oxic condition after 4 hrs by sulforhodamine B assay; format: functional, cell-based; settings: SK-OV-3, 4 h
Procedure, shortened: (§1)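 Log-phase monolayers exposed to drug for 4 h under aerobic (20% O2) or anoxic (<20 ppm O2) conditions, then sulforhodamine B staining 5 days later. IC50 interpolated as concentration lowering cell density to 50% of same-plate controls. HCR = IC50(oxic)/IC50(hypoxic), mean of intraexperiment ratios. A549 P450R line is a stable transfectant with 9-fold higher cytochrome c reduction rate than parent.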

[2] = system: SK-OV-3; assay: Cytotoxicity against human SKOV3 cells in hypoxic condition after 4 hrs by sulforhodamine B assay; format: functional, cell-based; settings: SK-OV-3, 4 h; procedure, shortened: as §1
[3] = system: SK-OV-3; assay: Hypoxic cytotoxicity ratio, IC50 for human SKOV3 cells in oxic condition to IC50 for human SKOV3 cells in hypoxic condition; format: functional; procedure, shortened: as §1
[4] = system: HT-29; assay: Cytotoxicity against human HT-29 cells in oxic condition after 4 hrs by sulforhodamine B assay; format: functional, cell-based; settings: HT-29, 4 h; procedure, shortened: as §1
[5] = system: HT-29; assay: Cytotoxicity against human HT-29 cells in hypoxic condition after 4 hrs by sulforhodamine B assay; format: functional, cell-based; settings: HT-29, 4 h; procedure, shortened: as §1
[6] = system: HT-29; assay: Hypoxic cytotoxicity ratio, IC50 for human HT-29 cells in oxic condition to IC50 for human HT-29 cells in hypoxic condition; format: functional; procedure, shortened: as §1

| SMILES | IC50 [1] | IC50 [2] | Ratio IC50 [3] | IC50 [4] | IC50 [5] | Ratio IC50 [6] |
| --- | --- | --- | --- | --- | --- | --- |
| COc1cc2cc(C(=O)N3CC(CCl)c4c3cc([N+](=O)[O-])c3cccc([N+](=O)[O-])c43)[nH]c2c(OC)c1OC (stereo not drawn) | 55 µM | > 50 µM | <1.1 | 34 µM | 33000 nM | 1.2 |
| COc1cc2cc(C(=O)N3CC(CCl)c4c3cc([N+](=O)[O-])c3cc(C#N)ccc43)[nH]c2c(OC)c1OC (stereo not drawn) | 6.4 µM | 1 µM | 13 | 5.3 µM | 2400 nM | 2.5 |
| CN(C)CCOc1ccc2[nH]c(C(=O)N3CC(CCl)c4c3cc(N)c3ccccc43)cc2c1 (stereo not drawn) | 6.8 µM | 0.0066 µM | 0.97 | 5 µM | 3.5 nM | 1.3 |
| CN(C)CCOc1ccc2[nH]c(C(=O)N3CC(CCl)c4c3cc([N+](=O)[O-])c3cc([N+](=O)[O-])ccc43)cc2c1 (stereo not drawn) | 1.1 µM | 0.00012 µM | 9.3 | 0.89 µM | 0.093 nM | 9.6 |
| CN(C)CCOc1ccc2[nH]c(C(=O)N3CC(CCl)c4c3cc([N+](=O)[O-])c3ccc(C#N)cc43)cc2c1 (stereo not drawn) | 1.2 µM | 0.88 µM | 1.5 | 1.4 µM | 1200 nM | 1.4 |
| COc1cc2cc(C(=O)N3CC(CCl)c4c3cc(N)c3ccccc43)[nH]c2c(OC)c1OC (stereo not drawn) | 1.3 µM | 0.0017 µM | 1 | 0.86 µM | 2.5 nM | 0.76 |
| COc1cc2cc(C(=O)N3CC(CCl)c4c3cc([N+](=O)[O-])c3ccccc43)[nH]c2c(OC)c1OC (stereo not drawn) | 4.2 µM | 0.0017 µM | 2.8 | 3.4 µM | 1.6 nM | 2.5 |
| COc1cc2cc(C(=O)N3CC(CCl)c4c3cc(N)c3cc(C#N)ccc43)[nH]c2c(OC)c1OC (stereo not drawn) | 10 µM | 0.009 µM | 1.3 | 15 µM | 11 nM | 1.9 |

Source: ChEMBL document CHEMBL1156136, “Hypoxia-activated prodrugs: substituent effects on the properties of nitro seco-1,2,9,9a-tetrahydrocyclopropa[c]benz[e]indol-4-one (nitroCBI) prodrugs of DNA minor groove alkylating agents” (J Med Chem, 2009)
